Measurements published in the array DNA melting data of Ke et al. (doi:10.1101/2024.01.08.574731).

Assays:
[1] = folding enthalpy; higher = less favourable; fluorescence melt of hairpins on a sequencing array, two-state fit; details: sodium 0.088 M
In short: (§1)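 Melting temperature and folding enthalpy were obtained by bootstrapped two-state fitting. Fits used Cy3 fluorescence of library hairpins with annealed Cy3 and quencher oligos on a sequenced MiSeq flow cell, imaged in 50 mM Na-HEPES pH 8.0, 25 mM NaCl in 2.5 °C steps up to 60 °C and normalised to pre-quench Cy3 and control constructs. Four replicates were combined by inverse-variance weighting, and fitted temperatures were raised by 9.35 °C to match UV melts.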

[2] = melting temperature; fluorescence melt of hairpins on a sequencing array, two-state fit, raised by 9.35 °C to match UV melts; details: sodium 0.088 M
In short: as §1

Row | Sequence | folding enthalpy [1] [kcal/mol] | Tm [2] [°C]
1 | GCTGAGGGAAACCTTGGC ((..(((....)))..)) | -26.6 | 38.1
2 | GCTGAGGGAAACTTCAGC (((((.(....).))))) | -32.5 | 48.6
3 | GCTGAGTCGAAAGACAGC (((..(((....)))))) | -20.8 | 44.5
4 | GCTGATGGAAACATCGGC ((.((((....)))).)) | -43 | 54.1
5 | GCTGATGGAAACATTAGC (((.(((....))).))) | -37.4 | 46.5
6 | GCTGCAACGAAAGTTAGC (((..(((....)))))) | -17.2 | 39.8
7 | GCTGCACGAAAGTGAGC (((.(((....)))))) | -18.8 | 51.3
8 | GCTGCACGAAAGTGGAGC (((.(((....))).))) | -34.2 | 65.6
9 | GCTGCACGAAAGTGTAGC (((.(((....))).))) | -43.9 | 65
10 | GCTGCAGGAAACTGTAGC (((.(((....))).))) | -34.3 | 52
11 | GCTGCCGAAAGGCGCAGC ((((((....)))..))) | -13.6 | 51.3
12 | GCTGCCGCGAAAGCGAGC (((..(((....)))))) | -9.35 | 57.6
13 | GCTGCCGGAAACGGCAAC (.(((((....))))).) | -10.9 | 47.4
14 | GCTGCCGGAAACGGTAGC (((.(((....))).))) | -39.9 | 64
15 | GCTGCGCGAAAGCATAGC (((..((....))..))) | -18.2 | 46.5
16 | GCTGCGCGAAAGCCAAGC (((..((....))..))) | -18.9 | 48.9
17 | GCTGCGCGAAAGCCCAGC ((((.((....)).)))) | -31.1 | 63.5
18 | GCTGCGCGAAAGCGACGC ((..(((....)))..)) | -19.4 | 56
19 | GCTGCGCGAAAGCGAGGC ((..(((....)))..)) | -20.3 | 60.6
20 | GCTGCGCGAAAGCGCCGC ((.((((....)))).)) | -15.3 | 63.1
21 | GCTGCGCGAAAGCGGTGC ((..(((....)))..)) | -19.6 | 55.1
22 | GCTGCGCGAAAGCGTTGC ((..(((....)))..)) | -18.9 | 56.7
23 | GCTGCGGGAAACTGCAGC (((((.(....).))))) | -40.6 | 64.5

Row | Sequence | folding enthalpy [1] [kcal/mol] | Tm [2] [°C]
24 | GCTGCTACGAAAGTAAGC (((..(((....)))))) | -17.1 | 41.5
25 | GCTGCTGGAAACGGCAGC (((((.(....).))))) | -44.6 | 63.1
26 | GCTGCTTCGAAAGAAAGC (((..(((....)))))) | -18 | 39.6
27 | GCTGGAGCGAAAGCTAGC (((..(((....)))))) | -16.6 | 49.9
28 | GCTGGCGAAAGCCAAAGC ((((((....)))..))) | -18.2 | 53.5
29 | GCTGGCGAAAGCCATAGC ((((((....)))..))) | -16.2 | 52.3
30 | GCTGGCGAAAGCCCAAGC ((((((....)))..))) | -15.3 | 50
31 | GCTGGCGAAAGCCCAGC ((((((....))).))) | -23.1 | 65.7
32 | GCTGGCGAAAGCCGAAGC ((((((....)))..))) | -16.5 | 50.8
33 | GCTGGCGAAAGCCGAGC ((((((....))).))) | -23.5 | 65.3
34 | GCTGGCGAAAGCCGTAGC ((((((....)))..))) | -13.9 | 58.9
35 | GCTGGCGAAAGCCTGAGC ((((((....)))..))) | -14.8 | 50.2
36 | GCTGGCGCGAAAGCGAGC (((..(((....)))))) | -9.37 | 55.6
37 | GCTGGCGGAAACGCTAGC (((.(((....))).))) | -40.5 | 59.1
38 | GCTGGGCGAAAGCCAGGC ((..(((....)))..)) | -17.7 | 59.6
39 | GCTGGGCGAAAGCCGCGC ((..(((....)))..)) | -15.3 | 61.4
40 | GCTGGGCGAAAGCTCCGC ((.(.((....)).).)) | -20.4 | 41.8
41 | GCTGGGCGAAAGCTCGGC ((.(.((....)).).)) | -32.5 | 60.3
42 | GCTGGGCGAAAGCTTAGC (((..((....))..))) | -23 | 50.5
43 | GCTGGGGCGAAAGCCAGC (((..(((....)))))) | -16.8 | 55.3
44 | GCTGGGGGAAACTCCAGC (((((.(....).))))) | -37.6 | 58
45 | GCTGGGTCGAAAGACAGC (((..(((....)))))) | -19.9 | 46
46 | GCTGGTCCGAAAGGAAGC (((..(((....)))))) | -13.2 | 34.9

Row | Sequence | folding enthalpy [1] [kcal/mol] | Tm [2] [°C]
47 | GCTGGTCGAAAGACAAGC (((.(((....))).))) | -41.4 | 56.2
48 | GCTGGTCGAAAGACGAGC (((.(((....))).))) | -54.3 | 54.5
49 | GCTGGTGGAAACGTCAGC ((((..(....)..)))) | -23.9 | 43.3
50 | GCTGTACGAAAGTAGAGC (((.(((....))).))) | -35.3 | 51.7
51 | GCTGTAGGAAACTACAGC (((((((....))))))) | -44.6 | 63.3
52 | GCTGTAGGAAACTACGGC ((.((((....)))).)) | -42.9 | 53.3
53 | GCTGTAGGAAACTATAGC (((.(((....))).))) | -28.3 | 43.7
54 | GCTGTCGAAAGACTCAGC ((((((....)))..))) | -18.7 | 40.5
55 | GCTGTGCGAAAGCAGTGC ((..(((....)))..)) | -15.8 | 46.6
56 | GCTGTGCGAAAGCGCGGC ((.(.((....)).).)) | -25.3 | 66.6
57 | GCTGTGCGAAAGCTCCGC ((.(.((....)).).)) | -14.5 | 40
58 | GCTGTGCGAAAGCTGAGC (((..((....))..))) | -16.6 | 49.1
59 | GCTGTGGCGAAAGCCAGC (((..(((....)))))) | -13.8 | 52.2
60 | GCTGTGGGAAACCACAAC (.(((((....))))).) | -15.8 | 39.2
61 | GCTGTTGGAAACAACAAC (.(((((....))))).) | -15.9 | 35.2
62 | GCTGTTGGAAACAATAGC (((.(((....))).))) | -31.9 | 47.9
63 | GCTGTTGGAAACAGTAGC (((..((....))..))) | -11.9 | 41.6
64 | GCTTAACGAAAGTTAGC (((.(((....)))))) | -21.7 | 44.9
65 | GCTTAACGAAAGTTCAGC (((.(((....))).))) | -31.6 | 44.4
66 | GCTTAAGCGAAAGCTAGC (((..(((....)))))) | -17.6 | 40.5
67 | GCTTAAGGAAACCTAAGC (((((.(....).))))) | -22.8 | 35.7
68 | GCTTACACGAAAGTGAGC (((..(((....)))))) | -16.9 | 38.8
